# Experimental data from ChEMBL document CHEMBL4138162, “Design and synthesis of small molecule agonists of EphA2 receptor” (Eur J Med Chem, 2018).
# Activity calls are given as the source filed them. The calls are words filed in the database; no cut-off is given here.
# Target: Ephrin type-A receptor 2 (Homo sapiens) (UniProt P29317)
# Assay: Binding affinity to EphA2 in human MDA-MB-231 cells assessed as induction of EphA2 receptor internalization at 0.4 uM after 1 hr by immunofluorescence microscopy
# Assay type: cell-based
# How it was run: (§1)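 MDA-MB-231 cells on fibronectin-coated coverslips, 24–48 h after seeding, treated 1 h with compound (0.4–50 µM) in 0.5% DMSO. Cells were then PFA-fixed on ice, permeabilized with NP-40 and immunostained with anti-EphA2 (D7) plus Alexa Fluor 488 secondary, with DAPI counterstain. Surface versus intracellular EphA2 was judged by fluorescence microscopy. Three independent repeats.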
# Chain of Ephrin type-A receptor 2 (Homo sapiens) (P29317 whole entry): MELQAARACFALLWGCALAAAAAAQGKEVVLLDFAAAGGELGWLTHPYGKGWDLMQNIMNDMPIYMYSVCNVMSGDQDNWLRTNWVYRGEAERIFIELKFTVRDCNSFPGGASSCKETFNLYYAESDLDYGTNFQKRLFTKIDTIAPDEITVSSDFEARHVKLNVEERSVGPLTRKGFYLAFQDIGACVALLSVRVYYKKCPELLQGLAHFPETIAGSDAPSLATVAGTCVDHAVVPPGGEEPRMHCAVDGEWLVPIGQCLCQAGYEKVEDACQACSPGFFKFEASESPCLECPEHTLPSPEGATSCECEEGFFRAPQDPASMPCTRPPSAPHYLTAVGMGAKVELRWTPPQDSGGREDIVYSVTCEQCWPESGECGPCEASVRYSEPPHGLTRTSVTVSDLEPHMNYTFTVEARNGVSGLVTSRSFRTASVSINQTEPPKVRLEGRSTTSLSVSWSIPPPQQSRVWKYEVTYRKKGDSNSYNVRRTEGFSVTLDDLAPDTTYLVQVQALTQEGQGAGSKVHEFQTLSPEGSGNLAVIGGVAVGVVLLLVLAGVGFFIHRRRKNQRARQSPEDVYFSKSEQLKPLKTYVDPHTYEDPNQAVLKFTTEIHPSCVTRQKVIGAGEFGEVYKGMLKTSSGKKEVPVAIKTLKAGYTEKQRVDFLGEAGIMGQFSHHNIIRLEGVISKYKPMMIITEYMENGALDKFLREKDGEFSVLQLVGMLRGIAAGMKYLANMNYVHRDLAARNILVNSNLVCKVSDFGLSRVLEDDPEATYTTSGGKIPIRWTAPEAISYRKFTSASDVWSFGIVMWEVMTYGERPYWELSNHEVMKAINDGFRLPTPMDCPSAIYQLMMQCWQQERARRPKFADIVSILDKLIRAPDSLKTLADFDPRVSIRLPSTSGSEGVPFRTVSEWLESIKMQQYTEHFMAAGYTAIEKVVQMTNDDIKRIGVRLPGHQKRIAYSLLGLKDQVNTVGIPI
row,Structure (SMILES),Activity
1,COc1cc2nc(N3CCN(C(=O)CCCCCCCCCCC(=O)N4CCN(c5nc(N)c6cc(OC)c(OC)cc6n5)CC4)CC3)nc(N)c2cc1OC,Active

# Target: Ephrin type-A receptor 2 (Homo sapiens) (UniProt P29317)
# Assay: Binding affinity to EphA2 in human MDA-MB-231 cells assessed as induction of EphA2 receptor internalization at 50 uM after 1 hr by immunofluorescence microscopy
# Assay type: cell-based
# How it was run: as §1
row,Structure (SMILES),Activity
1,COc1cc2nc(N3CCN(C(=O)C4COc5ccccc5O4)CC3)nc(N)c2cc1OC (centres undefined),Active

# Target: Ephrin type-A receptor 2 (Homo sapiens) (UniProt P29317)
# Assay: Agonist activity against EphA2 (unknown origin) overexpressed in MDA-MB-231-A2 cells assessed as increase in phosphorylated EphA2 levels at 50 uM after 30 mins by immunoprecipitation and immunoblot assay
# Assay type: cell-based
# How it was run: (§2)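 MDA-MB-231 cells stably overexpressing EphA2 (kept in 1 µg/ml puromycin) were plated at 100,000 cells/well, grown 24 h, then treated 30 min with compound (2, 10, 50 µM; DMSO stock at 200× final, 0.5% DMSO vehicle). Lysates in modified RIPA were immunoprecipitated with ephrin-A1-Fc on Protein G beads. Blots were probed for pEphA/B and EphA2, and pEphA2/total EphA2 was quantified by band densitometry.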
row,Structure (SMILES),Activity
1,COc1cc2nc(N3CCN(C(=O)CCCCCCCCCCC(=O)N4CCN(c5nc(N)c6cc(OC)c(OC)cc6n5)CC4)CC3)nc(N)c2cc1OC,Active

# Tested on: MDA-MB-231
# Assay: Anticlonogenic activity against human MDA-MB-231 cells up to 10 uM after 14 days by crystal violet staining-based assay
# Assay type: functional, cell-based
# How it was run: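 Parental MDA-MB-231 cells, 1000/well, cultured 24 h, then exposed to 0, 0.08, 0.4, 2 or 10 µM compound in 0.5% DMSO for 14 days. Colonies were fixed in 4% paraformaldehyde, rinsed in 20% methanol and stained with 0.5% crystal violet. Three independent experiments.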
row,Structure (SMILES),Activity
1,COc1cc2nc(N3CCN(C(=O)CCCCCCCCCCC(=O)N4CCN(c5nc(N)c6cc(OC)c(OC)cc6n5)CC4)CC3)nc(N)c2cc1OC,Active
2,COc1cc2nc(N3CCN(C(=O)Cc4ccc(OCc5ccccc5)cc4)CC3)nc(N)c2cc1OC,Active
3,CCCCCC(=O)N1CCN(c2nc(N)c3cc(OC)c(OC)cc3n2)CC1,Active

# Target: Ephrin type-A receptor 2 (Homo sapiens) (UniProt P29317)
# Assay: Agonist activity against EphA2 (unknown origin) overexpressed in MDA-MB-231-A2 cells assessed as increase in phosphorylated EphA2 levels at 2 to 50 uM after 30 mins by immunoprecipitation and immunoblot assay relative to 50 uM doxazosin
# Assay type: cell-based
# How it was run: as §2
row,Structure (SMILES),Activity
1,COc1cc2nc(N3CCN(C(=O)Cc4ccc(OCc5ccccc5)cc4)CC3)nc(N3CCCCC3)c2cc1OC,inactive
2,COc1ccc(CC(=O)N2CCN(c3nc(N)c4cc(OC)c(OC)cc4n3)CC2)cc1,Active
3,COc1ccc(C(=O)N2CCN(c3nc(N)c4cc(OC)c(OC)cc4n3)CC2)cc1,inactive
4,COc1cc2nc(N3CCN(C(=O)Cc4ccc5ccccc5c4)CC3)nc(N)c2cc1OC,Active
5,COc1cc2nc(N3CCN(C(C)=O)CC3)nc(N)c2cc1OC,inactive
6,COc1cc2nc(N3CCN(C(=O)CCCCCCCCCCC(=O)N4CCN(c5nc(N)c6cc(OC)c(OC)cc6n5)CC4)CC3)nc(N)c2cc1OC,Active
7,CCc1ccc(C(=O)N2CCN(c3nc(N)c4cc(OC)c(OC)cc4n3)CC2)cc1,Active
8,COc1cc2nc(N3CCN(C(=O)C4CCCCC4)CC3)nc(N)c2cc1OC,inactive
9,COc1cc2nc(N3CCN(C(=O)c4ccc(-c5ccccc5)cc4)CC3)nc(N)c2cc1OC,Active
10,COc1cc2nc(N3CCN(C(=O)c4ccc(Cl)c([N+](=O)[O-])c4)CC3)nc(N)c2cc1OC,inactive
11,COc1cccc(CC(=O)N2CCN(c3nc(N)c4cc(OC)c(OC)cc4n3)CC2)c1,Active
12,COc1cc2nc(N3CCN(C(=O)Cc4ccc(OCc5ccccc5)cc4)CC3)nc(N3CCCC3)c2cc1OC,inactive
13,COc1cc2nc(N3CCN(C(=O)Cc4ccc(OCc5ccccc5)cc4)CC3)nc(N)c2cc1OC,Active
14,COc1cc2nc(N3CCN(C(=O)Cc4ccccc4)CC3)nc(N)c2cc1OC,Active
15,COc1cc2nc(N3CCN(C(=O)c4ccc(I)cc4)CC3)nc(N)c2cc1OC,Active
16,COc1cc2nc(N3CCN(C(=O)c4cccs4)CC3)nc(N)c2cc1OC,inactive
17,COc1cc2nc(N3CCN(C(=O)c4ccc(Br)cc4)CC3)nc(N)c2cc1OC,Active

row,Structure (SMILES),Activity
1,COc1cc2nc(N3CCN(C(=O)C(C)c4ccccc4)CC3)nc(N)c2cc1OC (centres undefined),Active
2,COc1cc2nc(N3CCN(C(=O)c4ccccn4)CC3)nc(N)c2cc1OC,inactive
3,COc1cc2nc(N3CCN(C(=O)CCCCC(=O)N4CCN(c5nc(N)c6cc(OC)c(OC)cc6n5)CC4)CC3)nc(N)c2cc1OC,inactive
4,COc1cc2nc(N3CCN(C(=O)c4ccno4)CC3)nc(N)c2cc1OC,inactive
5,COc1cc2nc(N3CCN(C(=O)c4ccncc4)CC3)nc(N)c2cc1OC,inactive
6,COc1cc2nc(N3CCN(C(=O)c4ccc5ccccc5c4)CC3)nc(N)c2cc1OC,Active
7,CCC(=O)N1CCN(c2nc(N)c3cc(OC)c(OC)cc3n2)CC1,inactive
8,CCOc1cc2nc(N3CCN(C(=O)Cc4ccc(OCc5ccccc5)cc4)CC3)nc(N)c2cc1OCC,inactive
9,COc1cc2nc(N3CCN(C(=O)c4ccc5c(c4)OCO5)CC3)nc(N)c2cc1OC,Active
10,COc1ccc(C(=O)N2CCN(C(=O)c3ccc(OC)cc3)CC2)cc1,inactive
11,COc1cc2nc(N3CCN(C(=O)c4ccco4)CC3)nc(N)c2cc1OC,inactive
12,COc1cc2nc(N3CCN(C(=O)C4COc5ccccc5O4)CC3)nc(NC(C)=O)c2cc1OC (centres undefined),inactive
13,CSc1ccc(C(=O)N2CCN(C(=O)c3ccc(SC)cc3)CC2)cc1,inactive
14,COc1cc2nc(N3CCN(C(=O)Cc4ccc(OCc5ccccc5)cc4)CC3)nc(NC(C)=O)c2cc1OC,inactive
15,CCCC(=O)N1CCN(c2nc(N)c3cc(OC)c(OC)cc3n2)CC1,inactive
16,CCCCCC(=O)N1CCN(c2nc(N)c3cc(OC)c(OC)cc3n2)CC1,inactive
